Here are results for 44 compounds from ChEMBL document CHEMBL1125266, “Tyrphostins. 2. Heterocyclic and alpha-substituted benzylidenemalononitrile tyrphostins as potent inhibitors of EGF receptor and ErbB2/neu tyrosine kinases” (J Med Chem, 1991).

For orientation: IC50 means the concentration that inhibits the measured activity by half. What is called Inhibition is the relative decrease from the control value, in per cent.

Assay [1] has as its target T1, Epidermal growth factor receptor (Homo sapiens, UniProt P00533). Kind of assay: Inhibition of polyGAT phosphorylation.
In assay [2] the target is T1, Epidermal growth factor receptor. Put plainly: In vitro inhibition of HER1 autophosphorylation.
In assay [3] the target is Receptor tyrosine-protein kinase erbB-2 (Homo sapiens, UniProt P04626). Put plainly: In vitro inhibition of ERBB2 receptor kinase autophosphorylation.
Assay [4] concerns NIH3T3. Put plainly: (§1) Inhibition of HER14 serum dependent cell proliferation without EGF. The format is functional, Mus musculus. The method, boiled down: (§2)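 Serum-starved HER14 cells (NIH3T3 stably overexpressing EGF receptor) were given inhibitor at least 6-8 h before serum stimulation, with no EGF added. Inhibitor-containing medium was replaced every 24 h. Three parallel wells were used per concentration, and the IC50 for inhibition of serum-supported growth was determined.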

Assay [5] deals with NIH3T3. Described as §1. To be noted: Mus musculus.
In assay [6] the test system is NIH3T3. Put plainly: Inhibition of HER14 (human EGFR overexpressing NIH3T3) cell growth in the absence of EGF. The assay is classed as functional, Mus musculus. The method, boiled down: as §2
The target in assay [7] is T1, Epidermal growth factor receptor. Put plainly: Inhibition of epidermal growth factor receptor autophosphorylation.
Assay [8] concerns NIH3T3. The description is as §1. The assay is classed as functional, cell-based. Conditions: Mus musculus. In outline:
as §2

Chain of Receptor tyrosine-protein kinase erbB-2 (P04626 whole entry): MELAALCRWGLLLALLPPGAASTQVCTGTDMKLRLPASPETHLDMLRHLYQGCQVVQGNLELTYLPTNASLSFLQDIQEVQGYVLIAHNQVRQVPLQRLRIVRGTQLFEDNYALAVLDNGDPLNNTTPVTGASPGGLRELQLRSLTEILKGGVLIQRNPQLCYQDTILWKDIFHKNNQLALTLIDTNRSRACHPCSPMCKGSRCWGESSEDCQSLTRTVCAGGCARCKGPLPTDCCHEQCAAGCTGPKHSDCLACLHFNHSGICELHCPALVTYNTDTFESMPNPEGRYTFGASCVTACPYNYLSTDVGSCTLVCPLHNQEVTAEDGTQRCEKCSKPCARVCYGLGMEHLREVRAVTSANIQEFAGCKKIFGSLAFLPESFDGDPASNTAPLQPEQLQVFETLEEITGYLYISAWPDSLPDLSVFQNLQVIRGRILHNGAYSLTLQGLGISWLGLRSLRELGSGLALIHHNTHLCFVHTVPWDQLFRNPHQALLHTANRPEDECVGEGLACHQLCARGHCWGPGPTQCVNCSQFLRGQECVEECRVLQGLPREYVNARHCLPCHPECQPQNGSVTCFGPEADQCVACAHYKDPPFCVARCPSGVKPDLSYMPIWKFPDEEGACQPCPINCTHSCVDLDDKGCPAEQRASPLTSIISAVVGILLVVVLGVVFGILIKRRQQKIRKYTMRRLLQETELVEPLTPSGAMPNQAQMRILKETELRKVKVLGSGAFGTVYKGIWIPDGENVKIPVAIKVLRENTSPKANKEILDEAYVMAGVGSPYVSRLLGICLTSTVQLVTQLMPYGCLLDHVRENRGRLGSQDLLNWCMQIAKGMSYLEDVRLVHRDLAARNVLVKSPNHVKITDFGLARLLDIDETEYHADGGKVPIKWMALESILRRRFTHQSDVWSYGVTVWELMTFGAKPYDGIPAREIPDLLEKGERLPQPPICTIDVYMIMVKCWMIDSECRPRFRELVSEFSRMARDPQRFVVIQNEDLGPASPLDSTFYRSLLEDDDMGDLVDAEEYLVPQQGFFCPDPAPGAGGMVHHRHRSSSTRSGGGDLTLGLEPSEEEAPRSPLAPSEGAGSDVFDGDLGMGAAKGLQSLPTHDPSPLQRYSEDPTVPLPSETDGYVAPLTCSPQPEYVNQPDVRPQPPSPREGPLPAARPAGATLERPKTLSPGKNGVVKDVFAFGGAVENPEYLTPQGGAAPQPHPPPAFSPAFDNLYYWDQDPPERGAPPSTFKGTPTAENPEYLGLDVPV
T1 sequence (P00533 whole entry): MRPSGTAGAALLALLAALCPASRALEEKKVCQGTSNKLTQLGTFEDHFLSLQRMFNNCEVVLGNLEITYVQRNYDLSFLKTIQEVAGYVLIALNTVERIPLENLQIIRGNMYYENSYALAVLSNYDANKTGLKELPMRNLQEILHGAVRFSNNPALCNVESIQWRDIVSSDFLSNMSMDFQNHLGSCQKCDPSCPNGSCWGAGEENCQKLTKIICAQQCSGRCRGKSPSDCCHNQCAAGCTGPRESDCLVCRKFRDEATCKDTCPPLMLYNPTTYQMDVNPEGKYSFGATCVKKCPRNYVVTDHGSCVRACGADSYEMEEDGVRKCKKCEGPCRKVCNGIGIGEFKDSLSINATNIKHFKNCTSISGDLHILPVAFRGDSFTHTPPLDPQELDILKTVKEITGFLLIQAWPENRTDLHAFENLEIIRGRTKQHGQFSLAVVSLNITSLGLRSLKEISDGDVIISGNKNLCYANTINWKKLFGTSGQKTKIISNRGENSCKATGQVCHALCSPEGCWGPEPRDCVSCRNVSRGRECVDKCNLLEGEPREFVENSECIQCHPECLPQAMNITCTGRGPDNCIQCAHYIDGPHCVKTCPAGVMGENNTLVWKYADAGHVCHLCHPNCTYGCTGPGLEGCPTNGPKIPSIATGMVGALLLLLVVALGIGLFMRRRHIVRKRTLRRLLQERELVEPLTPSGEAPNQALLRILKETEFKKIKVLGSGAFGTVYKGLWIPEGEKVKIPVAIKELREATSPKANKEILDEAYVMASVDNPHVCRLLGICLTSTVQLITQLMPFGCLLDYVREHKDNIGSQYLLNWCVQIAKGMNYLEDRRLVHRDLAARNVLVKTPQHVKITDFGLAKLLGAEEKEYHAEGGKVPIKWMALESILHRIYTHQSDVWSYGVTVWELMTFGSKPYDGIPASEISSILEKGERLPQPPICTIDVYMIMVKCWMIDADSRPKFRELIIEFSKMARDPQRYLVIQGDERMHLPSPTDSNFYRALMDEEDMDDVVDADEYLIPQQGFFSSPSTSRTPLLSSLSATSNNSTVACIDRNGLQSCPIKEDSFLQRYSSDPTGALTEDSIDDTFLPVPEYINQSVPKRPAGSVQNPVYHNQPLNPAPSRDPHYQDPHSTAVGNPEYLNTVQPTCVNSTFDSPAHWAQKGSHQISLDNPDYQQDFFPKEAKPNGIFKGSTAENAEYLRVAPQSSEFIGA

As to `N#CC(C#N)=C1C(=O)Nc2ccc([N+](=O)[O-])cc21`, in assay [1], the IC50 turned out to be 40 µM.

The compound `N#C/C(=C\c1ccc(O)c(O)c1)C(=O)N1CCCCC1` had an IC50 in assay [1] of over 1000 µM.

Turning to `N#C/C(=C\c1ccc(O)c(O)c1)C(=O)N1CCN(c2ccccc2)CC1`, the IC50 came to 55 µM in assay [2], 49 µM in assay [3] and 4.3 µM in assay [1].

In turn, `N#CC(C#N)=Cc1ccc2c(c1)CCN2Cc1ccccc1` had an IC50 in assay [1] of over 2500 µM.

Turning to `N#CC(C#N)=C1CCCc2c(O)cccc21`, the IC50 in assay [1] turned out to be 1200 µM.

For the compound `N#CC(C#N)=C1CCc2cc(O)c(O)cc21`, the Inhibition in assay [4] was over 150%. This compound also yielded an IC50 in assay [1] of 0.5 µM.

As for `N#C/C(=C\c1ccc(O)c(O)c1)C(=O)NCCc1ccccc1`, the half-inhibitory concentration (IC50) in assay [2] was under 0.625 µM; in assay [3] it was 23 µM; in assay [1], 0.93 µM.

The compound `N#CC(C#N)=Cc1ccc2[nH]ccc2c1` showed an IC50 in assay [5] of 12 µM.

In the case of `C[S+]([O-])c1ccc(C=C(C#N)C#N)cc1` (centres undefined), the IC50 in assay [1] stood at 1800 µM.

Take `N#C/C(=C\c1ccc(O)c(O)c1)C(N)=O`: the results for the IC50 in assay [2], in assay [3] and in assay [6] were 4.5 µM, 6.4 µM and 60 µM, respectively.

For `N#CC(C#N)=Cc1ccco1`, in assay [1], the IC50 is over 1250 µM.

Turning to `N#C/C(=C\c1ccc(O)c(O)c1)C(=O)NC1CCCCC1`, the IC50 was 5.9 µM in assay [2], 17 µM in assay [3], 1.6 µM in assay [1] and 50 µM in assay [6].

As for `N#C/C(=C\c1ccc(O)c(O)c1)C(=O)NCCCCc1ccccc1`, the IC50 in assay [2] was 5 µM; in assay [3], over 500 µM; in assay [1] it was 1.1 µM; in assay [6], 10 µM.

As to `N#C/C(=C\c1ccc(O)c(O)c1)C(=O)NCCCc1ccccc1`, the IC50 in assay [2] stood at 0.7 µM; in assay [3], 35 µM; in assay [1] it was 0.7 µM; in assay [6], 25 µM.

In the case of `Cc1ccc(C(=O)/C(C#N)=C/c2ccc(O)c(O)c2)cc1`, the IC50 in assay [2] came out at 15 µM; in assay [3], 10 µM; in assay [1] it was 0.88 µM; in assay [6], 100 µM.

Regarding `N#C/C(=C\c1ccc(O)c(O)c1)C(=O)c1ccc(F)cc1`, the IC50 in assay [4] was 80 µM; in assay [3] it was 13.6 µM; in assay [1], 0.56 µM; in assay [7], 5.1 µM.

As to `Cc1cccc(C)c1NC(=O)/C(C#N)=C/c1ccc(O)c(O)c1`, the IC50 in assay [2] was 10.3 µM; in assay [3], 34 µM; in assay [1], 5.1 µM; in assay [6] it was over 20 µM.

In assay [1], `N#CC(C#N)=C1C(=O)Nc2ccc(O)cc21` came in with an IC50 of 12.5 µM.

As for `Cc1cc(C)c(C(=O)/C(C#N)=C/c2ccc(O)c(O)c2)c(C)c1`, the values for the IC50 in assay [2], in assay [3] and in assay [1] were 24 µM, 50 µM and 10.7 µM, respectively.

As for `N#C/C(=C\c1ccc(O)c(O)c1)C(=O)c1cccs1`, the values for the IC50 in assay [2], in assay [3] and in assay [1] were 31 µM, 35 µM and 3.1 µM, respectively.

For the compound `N#C/C(=C\c1ccc(O)c(O)c1)C(=O)c1ccccc1`, the IC50 turned out to be 14 µM in assay [2], 18 µM in assay [3], 1.3 µM in assay [1] and 120 µM in assay [6].

As for `CN1C(=O)C(=C(C#N)C#N)c2cc(O)ccc21`, the concentration for half-maximal inhibition (IC50) in assay [1] came out at 26 µM.

In the case of `N#C/C(=C\c1ccc(O)c(O)c1)C(=O)Nc1ccccc1Cl`, the IC50 came to 2.1 µM in assay [2], 57 µM in assay [3], 1.1 µM in assay [1] and 12 µM in assay [6].

For `N#CC(C#N)=Cc1cccnc1`, half-maximal inhibition in assay [1] (IC50) required 225 µM.

`CCOC(=O)C(Cc1ccccc1)NC(=O)/C(C#N)=C/c1ccc(O)c(O)c1` (centres undefined): the values for the IC50 in assay [2], in assay [3] and in assay [1] were 49 µM, over 333 µM and 1.53 µM, respectively.

Turning to `N#C/C(=C\c1ccc(O)c(O)c1)C(=O)c1ccc(O)c(O)c1`, the IC50 in assay [4] is over 50 µM; in assay [2], 5 µM; in assay [3], 18 µM; in assay [1], 0.37 µM.

In turn, `COc1ccc(CCNC(=O)/C(C#N)=C/c2ccc(O)c(O)c2)cc1OC` gave an IC50 in assay [1] of 1.7 µM.

Turning to `N#C/C(=C\c1ccc(O)c(O)c1)C(=O)N1CCc2ccccc21`, the IC50 came to 12 µM in assay [2], 4.9 µM in assay [3], 2.1 µM in assay [1] and 100 µM in assay [6].

In the case of `N#C/C(=C\c1ccc(O)c(O)c1)C(=O)NCc1ccccc1`, the IC50 was found to be 13.5 µM in assay [3] and 25 µM in assay [6].

In turn, `N#CC(C#N)=Cc1ccc(S(=O)(=O)O)o1` gave an IC50 in assay [1] of over 250 µM.

`N#C/C(=C\c1ccc(O)c(O)c1)C(=O)Nc1ccccc1`: the IC50 is 42 µM in assay [3] and over 50 µM in assay [6].

In the case of `N#C/C(=C\c1ccc(O)c(O)c1)C(=O)c1ccc([N+](=O)[O-])cc1`, the IC50 is 11 µM in assay [2], 3 µM in assay [3], 2.3 µM in assay [1] and <<20 uM in assay [6].

`COc1cc2c(cc1O)NC(=O)C2=C(C#N)C#N` had an IC50 in assay [1] of 60 µM.

Compound `COc1ccc(C=C(C#N)C#N)cc1F` returned an IC50 in assay [1] of 800 µM.

`COc1ccc(NC(=O)/C(C#N)=C/c2ccc(O)c(O)c2)c(OC)c1` came in with an IC50 in assay [3] of over 166 µM.

Regarding `N#CC(C#N)=C1CCc2c1ccc(O)c2O`, half-maximal inhibition in assay [1] (IC50) was put at 7 µM.

For the compound `N#CC(C#N)=C1C(=O)Nc2cc(O)c(O)cc21`, the IC50 in assay [1] stood at 2.5 µM.

Take `CSc1ccc(C=C(C#N)C#N)cc1`: in assay [1], the IC50 is over 625 µM.

In assay [1], `CC(=O)Nc1ccc(C=C(C#N)C#N)cc1` showed an IC50 of over 325 µM.

In assay [1], `N#CC(C#N)=Cc1ccc(C#N)cc1` displayed an IC50 of 1400 µM.

With `N#C/C(=C\c1ccc(O)c(O)c1)C(=O)c1ccccc1Cl`, the IC50 in assay [2] came out at 6.6 µM; in assay [3] it was 12 µM; in assay [1], 1.54 µM.

With `N#CC(C#N)=C(N)/C(C#N)=C/c1ccc2[nH]ccc2c1`, the IC50 in assay [4] was >>100 uM; in assay [1] it was 820 µM; in assay [8], 7 µM.

For the compound `CC(NC(=O)/C(C#N)=C/c1ccc(O)c(O)c1)c1ccccc1` (stereo in doubt; 44), the IC50 in assay [2] was found to be 2.5 µM; in assay [3], 37 µM; in assay [1], 0.4 µM; in assay [6] it was 10 µM.

Regarding `CC(NC(=O)/C(C#N)=C/c1ccc(O)c(O)c1)c1ccccc1` (stereo in doubt; 50), the IC50 in assay [1] turned out to be 0.86 µM.
